Laboratory results reported in publication PMC3512081 (Journal of immunology (Baltimore, Md. : 1950), 2011).
pKi: −log10 of the molar value. Values joined by “and” are separate entries in the source; they are usually repeats but may differ in a detail not shown here. Identical values can stand only once. Like-named read-outs stand apart in the source and are kept apart here.

Legend:
[1] = system: WT and GFP-transduced Hela cells; assay: 3H-L-tryptophan uptake by IDO negative Hela cells; assay type: cell-based, human; details: for effect of excess unlabelled amino acid on 3H-tryptophan uptake: IDO negative Hela cells, high concentration (5mM glycine, histidine, glutamine)
Procedure, shortened: (§1)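 HeLa cells were used untreated, GFP-transduced, human-IDO lentivirus-transduced, or given 1000 U/ml IFNγ for 48 h, and assayed at 90-100% confluence. Preincubated 20-30 min in PBS or choline buffer (pH 7.4). 3H-L-tryptophan was added at 50 pmol/ml, with initial-rate uptake over 3 min at 37°C. Stopped with 20mM L-lysine in ice-cold PBS, then NaOH/SDS lysis and scintillation counting. Competitors: BCH, D/L-Met, 5mM histidine, glycine or glutamine, and titrations. Triplicates, normalized; Student's t-test.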

histidine uptake = assay: 14C-histidine uptake; assay type: cell-based; details: data not shown
[2] = system: IDO-lentivirus transduced or IFN-γ treated Hela cells; assay: 3H-L-tryptophan uptake by IDO positive Hela cells; assay type: cell-based, human; details: for effect of excess unlabelled amino acid on 3H-tryptophan uptake: high concentration (5mM glycine, histidine, glutamine); for pKi: read-out: Ki for 3H-tryptophan uptake
Procedure, shortened: as §1

[3] = system: IDO-transduced (C7) EG7 cells; assay: 3H-L-tryptophan uptake by IDO positive EG7 cells; assay type: cell-based, mouse; details: for effect on tryptophan uptake, inhibitor alone: IDO positive cells; for tryptophan uptake maintained: 0.05mM, EG7-C7 cells, absence of BCH; for fold lower affinity of the additional transporter versus the first transporter: IDO positive C7 cells, equation based on two independent systems
Procedure, shortened: (§2)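 EG7 mouse T lymphoma cells: wild-type, GFP-only lentivirus controls, or an IDO/GFP lentivirus-transduced clone. Cultured 48 h, washed, then held 20-30 min in PBS or sodium-free choline buffer (pH 7.4). 3H-L-tryptophan was added at 50 pmol/ml and incubated a fixed time at 37°C. Uptake was stopped by spinning cells through oil. Competitors: BCH, D- or L-Met titrations, glutamine. Duplicate samples. Ki fitted assuming one or two transport systems.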

[4] = system: IDO induced tryptophan transporter; assay type: cell-based, human; details: for effect on tryptophan uptake in the presence of 2.5mM glutamine: IDO positive Hela cells, L-tryptophan at 2mM
Procedure, shortened: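 IFN-γ-treated or human IDO-lentivirus-transduced Hela cells are grown 48h to 90-100% confluence, washed, then preincubated 20-30 min in PBS or choline buffer (pH 7.4). Add 3H-L-tryptophan at 50pmol/ml with competing amino acid and take uptake at 37°C under initial-rate conditions over 3 min. Stop with 20mM L-lysine in ice-cold PBS, lyse in 1% NaOH/0.1% SDS, and count by liquid scintillation.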

activated human T cells = assay: Tryptophan uptake by activated human T cells; assay type: cell-based; details: preliminary data, not shown
[5] = system: EG7 WT and GFP-transduced cells; assay: 3H-L-tryptophan uptake by IDO negative EG7 cells; assay type: cell-based, mouse
Procedure, shortened: as §2

[6] = WT and GFP-transduced Hela cells

SMILES: N[C@@H](Cc1c[nH]cn1)C(=O)O [histidine]
- effect of excess unlabelled amino acid on 3H-tryptophan uptake [1]: completely inhibited
- effect on uptake of 14C-histidine (histidine uptake): inhibited
- fold increase in Ki for IDO positive cells compared with IDO negative controls ([2]; Hela cells): 10 fold
- effect of excess unlabelled amino acid on 3H-tryptophan uptake ([2]; IDO positive Hela cells): a proportion of the tryptophan uptake was retained

SMILES: CNC(C)(C)C(=O)O [MeAIB, methyl-aminoisobutyric acid]
- effect on tryptophan uptake, inhibitor alone ([3]; data not shown): minimal effect

SMILES: N[C@@H](Cc1ccc(O)c(O)c1)C(=O)O [L-Dopa, L-3,4-dihydroxyphenylalanine]
- effect on tryptophan uptake in the presence of 2.5mM glutamine [4]: inhibited

SMILES: N[C@@H](Cc1c[nH]c2ccccc12)C(=O)O [tryptophan, L-tryptophan]
- effect of excess unlabelled amino acid on 3H-tryptophan uptake [1]: effectively competed
- effect on tryptophan uptake in the presence of 2.5mM glutamine [4]: reduced to baseline
- pKi ([4]; read-out: Ki of the induced glutamine-resistant 3H-tryptophan transport, IDO positive tumor cells, 2.5mM glutamine): 5.38 to 5.64 and 5.52
- effect on uptake of 14C-histidine (histidine uptake): inhibited
- calculated Ki compared between cell types ([2]; Hela cells, IDO positive versus IDO negative): almost identical
- effect of excess unlabelled amino acid on 3H-tryptophan uptake ([2]; IDO positive Hela cells): effectively competed

SMILES: NC(=O)CC[C@H](N)C(=O)O [glutamine]
- tryptophan uptake in the presence of glutamine ([3]; murine EG7-IDO positive cells, data not shown): resistant to inhibition
- effect of excess unlabelled amino acid on 3H-tryptophan uptake [1]: completely inhibited
- effect of glutamine alone on tryptophan uptake [1, 6]: completely abolished
- effect on uptake of 14C-histidine (histidine uptake): inhibited
- tryptophan uptake maintained ([2]; 5mM, IDO positive Hela cells): over 50%
- fold increase in Ki for IDO positive cells compared with IDO negative controls ([2]; Hela cells): 10 fold
- effect of excess unlabelled amino acid on 3H-tryptophan uptake ([2]; IDO positive Hela cells): a proportion of the tryptophan uptake was retained
- sensitivity of tryptophan uptake to inhibition (activated human T cells): highly sensitive to inhibition
- tryptophan uptake in the presence of glutamine ([5]; WT and GFP-transduced EG7 cells, data not shown): inhibited

SMILES: CSCC[C@H](N)C(=O)O [L-Met, L-methionine]
- tryptophan uptake maintained [3]: greater than 40%
- fold lower affinity of the additional transporter versus the first transporter [3]: 10 fold
- effect on 3H-tryptophan uptake [1, 6]: strongly inhibited
- inhibition at 50 µM ([5]; Mus musculus, EG7, read-out: inhibition of tryptophan uptake): > 80%

SMILES: CSCC[C@@H](N)C(=O)O [D-Met, D-Methionine]
- tryptophan uptake maintained [3]: greater than 40%
- fold higher Ki in IDO positive cells than IDO negative cells ([3]; EG7 cells, single uptake system calculation): approximately 10 fold
- fold lower affinity of the additional transporter versus the first transporter [3]: 10 fold
- pKi ([3]; read-out: Ki calculated based on a single tryptophan uptake system, IDO positive EG7 cells): 3.52 to 4.00
- effect on 3H-tryptophan uptake [1, 6]: strongly inhibited
- inhibition of tryptophan uptake ([5]; 0.05mM, WT and GFP-expressing EG7 cells, absence of BCH): over 80%

SMILES: CCN1C(=O)C=CC1=O [NEM, N-ethyl maleimide]
- effect on tryptophan uptake, inhibitor alone ([3]; data not shown): minimal effect

SMILES: N[C@H](Cc1c[nH]c2ccccc12)C(=O)O [D-tryptophan]
- effect on tryptophan uptake in the presence of 2.5mM glutamine [4]: minimal inhibition

SMILES: N[C@@H](Cc1ccccc1)C(=O)O [phenylalanine]
- effect on tryptophan uptake in the presence of 2.5mM glutamine [4]: inhibited
- inhibition of tryptophan uptake in the presence of glutamine ([4]; IFN-γ-treated and IDO transduced Hela cells, 2.5mM glutamine): over 50%

SMILES: NCC(=O)O [glycine]
- effect of excess unlabelled amino acid on 3H-tryptophan uptake [1]: no effect
- effect of excess unlabelled amino acid on 3H-tryptophan uptake ([2]; IDO positive Hela cells): no effect

SMILES: NC1(C(=O)O)CC2CCC1C2 (stereo not drawn) [BCH, 2-aminobicyclo-(2,2,1)-heptane-2-carboxylic acid]
- effect on transporter-mediated 3H-L-tryptophan uptake ([3]; high concentrations, IDO positive EG7 cells, sodium-free): completely abolished
- effect on 3H-tryptophan uptake [1, 6]: strongly inhibited
- pKi ([1]; read-out: Ki for 3H-tryptophan uptake, control Hela cells): 4.92
- effect on tryptophan uptake in the presence of 2.5mM glutamine [4]: no additional inhibition
- pKi ([2]; IDO transduced Hela cells): ~3.52
- pKi ([2]; IFN-γ treated Hela cells): ~3.22
- effect on transporter-mediated 3H-L-tryptophan uptake ([5]; high concentrations, EG7-WT and GFP cells, sodium-free): completely abolished

SMILES: N[C@@H](Cc1ccc(O)cc1)C(=O)O [tyrosine]
- effect on tryptophan uptake in the presence of 2.5mM glutamine [4]: little additional effect
